RGS4 act: potentiators or activators of RGS4; HEK293 M3R/inducible RGS4, carbachol calcium flux Fluo4; active compounds read low; B-score at 10 µM; hit rate 0.92% among 310,000; AID 463111;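 active = B-score of the integrated calcium signal more than 4 SD below the library mean, with starting fluorescence not abnormally high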;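 note: negative B-score means reduced calcium response which marks RGS4 activation or potentiation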
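Material: M3R-expressing HEK293 line, RGS4 induced by doxycycline | Schedule: Overnight RGS4 induction, 30 min dye load 37 °C, 20 min compound RT | Measured by: Fluo4 fluorescence kinetic imaging of calcium | Read-out: Integrated calcium ratio converted to B score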
MrgX1 allo act: allosterically activates human MrgX1 receptor signaling. Q96LB2. MrgX1-HEK293, Fluo-4 calcium flux, FDSS; active compounds read high. B-score at 10 µM. hit rate 0.63% among 310,000;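 active = plate-corrected calcium response at least 3 library SD above typical, normal starting fluorescence, not activating the receptor alone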;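 note: compound read alongside a low EC10 to EC30 dose of BAM8-22 agonist; peak minus trough fluorescence over baseline measured at the second addition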
Target sequence (Q96LB2 whole entry, looked up): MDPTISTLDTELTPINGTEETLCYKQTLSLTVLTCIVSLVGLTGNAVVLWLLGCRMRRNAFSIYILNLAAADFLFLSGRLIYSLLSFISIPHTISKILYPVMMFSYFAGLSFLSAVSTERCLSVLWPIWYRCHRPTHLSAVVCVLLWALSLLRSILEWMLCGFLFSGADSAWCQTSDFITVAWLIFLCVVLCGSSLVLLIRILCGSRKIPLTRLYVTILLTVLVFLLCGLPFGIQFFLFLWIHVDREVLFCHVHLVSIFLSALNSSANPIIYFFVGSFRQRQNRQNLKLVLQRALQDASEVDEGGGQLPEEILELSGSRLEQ
RGS4 block: human RGS4 inhibition. P49798. HEK293 M3R/RGS4 inducible, Fluo-4 calcium flux; active compounds read high; triggered by carbachol at its EC20. B-score at 10 µM. hit rate 0.45% among 310,000;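 active = B-score, a plate-corrected calcium signal, over three deviations above library mean, with baseline fluorescence within five deviations of library mean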;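 note: RGS4 expression induced by doxycycline in cells with stable M3 receptor; B-score is computed from the integrated fluorescence ratio over baseline after carbachol; higher B-score means a larger calcium signal and so more RGS4 inhibition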
Target sequence (P49798 whole entry, looked up): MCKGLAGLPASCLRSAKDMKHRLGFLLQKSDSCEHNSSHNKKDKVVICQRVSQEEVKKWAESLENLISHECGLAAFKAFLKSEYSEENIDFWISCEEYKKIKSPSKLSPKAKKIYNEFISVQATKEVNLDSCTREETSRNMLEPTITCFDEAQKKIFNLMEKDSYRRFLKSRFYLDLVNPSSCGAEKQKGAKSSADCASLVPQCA
MrgX1 antag: blocks BAM8-22 activation of human MrgX1 receptor; B-score at 10 µM; hit rate 1.3% among 310,000; Q96LB2; MRGX1-HEK293 calcium flux, Fluo-4, BAM8-22 antagonism; active compounds read low;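 active = calcium-response B-score plate-corrected more than 3 library SD below zero, starting fluorescence within 5 deviations, no agonist response on first addition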;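 note: peak minus trough fluorescence over baseline after final BAM8-22 challenge near maximal dose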
MrgX1 ag: activates human MrgX1 receptor signaling | B-score at 10 µM | hit rate 0.44% among 310,000 | Q96LB2 | MrgX1-HEK293 cells, Fluo-4 calcium fluorescence, agonist mode; active compounds read high;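 active = calcium response B-score plate-corrected fluorescence ratio at least 3 library SD, with starting fluorescence B-score inside 5 SD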
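times = overnight plating, then 30 min 37 °C plus 30 min room-temperature dye loading | assay system = stable human MrgX1 HEK293 cell line | input = fifteen thousand cells per well | signal = kinetic calcium dye fluorescence, Fluo-4 NW | dosing = compound delivered in addition one of three | read-out = B-scored fluorescence response ratio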
MrgX1 ant reconf: human MrgX1 receptor antagonism, re-confirmation screen | hit rate 19% among 2,300 | AID 602420 | remaining BAM8-22 calcium response % of control (active compounds read low), % at 10 µM | MrgX1-HEK293, BAM8-22 calcium flux, Fluo-4; active compounds read low | shares compounds with MrgX1 antag;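 active = remaining agonist calcium response no higher than 100% minus 3 SD of agonist-only control wells, with starting fluorescence near control levels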;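 note: agonist BAM8-22 given at a near maximal EC90 to ECmax level; peak minus minimum fluorescence divided by baseline after agonist addition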
HEK293 Ca flux: MrgX1 antagonist counter-screen hit in parental HEK293 cells. shares compounds with MrgX1 antag. Fluo-4 calcium fluorescence, FDSS. fluorescence ratio F(max-min)/F0 at 10 µM. hit rate 2% among 4,000. AID 624111;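 active = duplicate-averaged calcium fluorescence ratio at least three times the standard deviation of buffer wells, a nonspecific response in parental cells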
HEK293 Ca counter: MrgX1 allosteric activator counter-screen hit in parental HEK293 cells; fluorescence ratio F(max-min)/F0 at 10 µM; parental HEK293 calcium flux, Fluo-4 fluorescence ratio; active compounds read high; hit rate 0.4% among 4,000; shares compounds with MrgX1 antag; AID 624114;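 active = calcium fluorescence ratio, averaged over duplicates, at least 3 SD of the buffer-well ratio, meaning a nonspecific response in receptor-free cells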;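 note: untransfected parental HEK293 lacking MrgX1 used as counterscreen for MrgX1 allosteric activators; fluorescence change taken during the second addition on a kinetic imager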
HEK293 Ca cntr2: activity in parental HEK293 cells lacking MrgX1 receptor | shares compounds with MrgX1 antag | Fluo-4 calcium fluorescence (FDSS); active compounds read high | fluorescence ratio F(max-min)/F0 at 10 µM | hit rate 8.7% among 4,000;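 active = calcium fluorescence ratio at least three times the spread of buffer wells, meaning a non-specific response in parental cells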
Of the large screens only hits and unclear results are named; the others gave an inactive call (follow-up assays come after a bar, where shown). Shown are actives, neighbours in structure and some others; about 3.5% of the full set was active somewhere.

O=c1cc(NS(=O)(=O)c2ccccc2)nc(SCc2c(Cl)cccc2Cl)[nH]1	MrgX1 antag -5.1 | MrgX1 ant reconf inactive | HEK293 Ca flux inactive | HEK293 Ca counter inactive | HEK293 Ca cntr2 inactive
CCOC(=O)CSc1n[nH]c(-c2cccnc2)n1	MrgX1 antag -6.96 | MrgX1 ant reconf inactive | HEK293 Ca flux inactive | HEK293 Ca counter inactive | HEK293 Ca cntr2 inactive
O=C(O)c1ccc(Br)c(S(=O)(=O)N2CCCC2)c1	MrgX1 antag -5.6 | MrgX1 ant reconf inactive | HEK293 Ca flux inactive | HEK293 Ca counter inactive | HEK293 Ca cntr2 inactive
COc1ccc(-c2cc(-c3ccc(Cl)cc3)c(C#N)c(SCC(=O)O)n2)cc1	MrgX1 antag -5.86 | MrgX1 ant reconf inactive | HEK293 Ca flux inactive | HEK293 Ca counter inactive | HEK293 Ca cntr2 inactive
COc1cc(NC(=S)NC(=O)c2ccc(C(C)(C)C)cc2)ccc1NC(=O)c1cccs1	MrgX1 antag -6.2 | MrgX1 ant reconf 81% | HEK293 Ca flux inactive | HEK293 Ca counter inactive | HEK293 Ca cntr2 inactive
CCOc1ccccc1N1CCN(C/C=C/c2ccc(N(C)C)cc2)CC1	MrgX1 antag -4.7 | MrgX1 ant reconf inactive | HEK293 Ca flux inactive | HEK293 Ca counter inactive | HEK293 Ca cntr2 inactive
Cc1cccc(NS(=O)(=O)c2ccc(C(=O)NCCCN3CCCC3=O)cc2)c1C	none
CC(=O)CSc1nnc(-c2ccc(S(=O)(=O)N3CCCC3)cc2)n1C	none
Cc1ccc(-c2nc(C#N)c(N3CCC(C(N)=O)CC3)o2)cc1	none
CN(C)C1=NCCN1CCc1ccc(F)cc1	none (no result: RGS4 act, RGS4 block)
COC(=O)c1c(NC(=O)c2ccco2)sc(C)c1C	MrgX1 antag -7.7 | MrgX1 ant reconf 81% | HEK293 Ca flux inactive | HEK293 Ca counter inactive | HEK293 Ca cntr2 inactive
Cc1cccc(-n2ncc3c(NCCc4ccc(S(N)(=O)=O)cc4)ncnc32)c1	MrgX1 antag -5.47 | MrgX1 ant reconf 82.4% | HEK293 Ca flux inactive | HEK293 Ca counter inactive | HEK293 Ca cntr2 inactive
Cc1nc2cc(-c3cccs3)[nH]n2c(=O)c1C	MrgX1 antag -5.2 | MrgX1 ant reconf inactive | HEK293 Ca flux inactive | HEK293 Ca counter inactive | HEK293 Ca cntr2 inactive
Cc1ccc(S(=O)(=O)NC(=O)c2ccccc2)cc1C(C)C	MrgX1 antag -8.1 | MrgX1 ant reconf inactive | HEK293 Ca flux inactive | HEK293 Ca counter inactive | HEK293 Ca cntr2 inactive
Cc1ccc(C)c(OC(=O)c2cccnc2)c1	none
CNC(=O)c1cccc(NC(=O)c2ccccc2OCc2ccccc2)c1	none
COc1cccc(CNS(=O)(=O)c2ccc3c(c2)N(C(C)=O)CCO3)c1	none
Cc1c(OCC(=O)N2C[C@H]3C[C@@H](C2)c2cccc(=O)n2C3)ccc2c3c(c(=O)oc12)CCC3	none
CCC(CC)N=C1NS(=O)(=O)c2cc([N+](=O)[O-])ccc21	none
O=C(O)CCCNC(=O)c1ccc(NC(=O)Cc2ccc(Cl)cc2)cc1	none
Cc1ccc(O)c(C2=NNC(c3ccc(Cl)cc3)C2)c1 (stereo unspecified)	none
COc1cccc(CN(C)C(=O)c2cc(COc3ccc4ncccc4c3)on2)c1	MrgX1 antag -6.6 | MrgX1 ant reconf 69% | HEK293 Ca flux inactive | HEK293 Ca counter inactive | HEK293 Ca cntr2 inactive
CCC1CCCCN1S(=O)(=O)c1ccc2c(c1)CCN2C(=O)C1CCC1 (stereo unspecified)	none
CC(C)CN(CC(C)C)S(=O)(=O)N1CCC(C(=O)NCc2ccc(F)cc2)CC1	none
CN(C)C=Nc1nonc1-c1ccccc1	none
CCOc1ncccc1C(=O)OCC(=O)NCc1ccc2c(c1)OCO2	MrgX1 antag -4.9 | MrgX1 ant reconf inactive | HEK293 Ca flux inactive | HEK293 Ca counter inactive | HEK293 Ca cntr2 inactive
Cc1nc2cc(C(=O)NCc3ccc4c(c3)OCO4)ccc2n1-c1ccc(Br)cc1	MrgX1 antag -4.8 | MrgX1 ant reconf inactive | HEK293 Ca flux inactive | HEK293 Ca counter inactive | HEK293 Ca cntr2 inactive
O=C(NCc1ccccn1)C(C(=O)c1cccc([N+](=O)[O-])c1)n1cc(Cl)ccc1=O (stereo unspecified)	none
COc1ccc(C(=O)NC2CC2)cc1OC1CCN(Cc2ccc(F)cc2F)CC1	MrgX1 antag -5.6 | MrgX1 ant reconf inactive | HEK293 Ca flux inactive | HEK293 Ca counter inactive | HEK293 Ca cntr2 inactive
CC1Cc2ccccc2N1C(=O)CSc1nc2ccccc2n1CC(=O)N1CCOCC1 (stereo unspecified)	MrgX1 antag -4.6 | MrgX1 ant reconf inactive | HEK293 Ca flux inactive | HEK293 Ca counter inactive | HEK293 Ca cntr2 inactive
CCCCc1cc(=O)oc2cc(C)cc(O)c12	none
O=C(COC(=O)c1ccco1)Nc1nc2ccc([N+](=O)[O-])cc2s1	none
CCn1c(C)nc2cc(C(=O)N3N=C(CCOC)CC3(O)C(F)(F)F)ccc21 (stereo unspecified)	none
COc1cccc(NC(=O)CN(C)C(=O)c2cc(-c3ccccc3)nc3ccccc23)c1	none
O=C(CN1C(=O)NC2(CCCC2)C1=O)NNC(=O)c1ccc(F)cc1	none
O=C(CSc1nc2ccccc2[nH]1)c1c[nH]c2ccccc12	MrgX1 antag -5.7 | MrgX1 ant reconf inactive | HEK293 Ca flux inactive | HEK293 Ca counter inactive | HEK293 Ca cntr2 inactive
O=C1CCc2cc(S(=O)(=O)NCCc3ccccc3)cc3c2N1CC3	none
CCOc1cc(/C=C/c2nc3cc(C)c(C)cc3s2)ccc1OCC(=O)N1CCOCC1	none
CN1C(=O)CCC(CCC(=O)O)(c2ccccc2O)C1=O (stereo unspecified)	none
c1ccc(CN2CCN(c3cnc4ccccc4n3)CC2)cc1	MrgX1 antag -8.8 | MrgX1 ant reconf inactive | HEK293 Ca flux inactive | HEK293 Ca counter inactive | HEK293 Ca cntr2 inactive
Cn1c(N)c(C(=O)COC(=O)[C@@H]2CCCN2S(=O)(=O)c2ccc(Cl)cc2)c(=O)n(C)c1=O	MrgX1 antag -6.06 | MrgX1 ant reconf inactive | HEK293 Ca flux inactive | HEK293 Ca counter inactive | HEK293 Ca cntr2 inactive
COc1ccc(N2CCN(Cc3cc(=O)c(OCC(=O)Nc4ccccc4)co3)CC2)cc1	none

Bioassay records deposited in PubChem by Johns Hopkins Ion Channel Center.
